# Data published in ChEMBL document CHEMBL4414600, “Discovery of a Furanopyrimidine-Based Epidermal Growth Factor Receptor Inhibitor (DBPR112) as a Clinical Candidate for the Treatment of Non-Small Cell Lung Cancer” (J Med Chem, 2019).
# The source made the active and inactive calls. No cut-off for these calls is given here.
# Key:
# [1] = Toxicity in nude BALB/c mouse xenografted with human NCI-H1975 cells assessed as drug tolerability at 50 mg/kg, po QD for 15 days relative to control; assay type: organism-based; details: in vivo, 360 h
# Summary of the method: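 H1975 cells were grown in RPMI1640 with 10% heat-inactivated FBS at 37 °C, 5% CO2, and passaged by trypsin-EDTA. 5x10^6 cells in 0.1 ml PBS were injected subcutaneously at the right flank of BALB/c nude mice. Oral QD dosing for 15 days began at a mean tumor size of 147 mm³, n = 5 per group.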
# HCC827 = test: Antitumor activity against human HCC827 cells xenografted in athymic NU-Fox1nu nude mouse assessed as inhibition of tumor growth at 20 to 50 mg/kg, po dosed via gavage for 5 days/week for 2 consecutive weeks; assay type: functional, organism-based
# Summary of the method: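 Male athymic NU-Fox1nu nude mice, 6–8 weeks old, were inoculated subcutaneously at the left flank with 5x10^6 HCC827 (exon 19 Del E746_A750) cells. Oral gavage began at a mean tumor size of about 500 mm³, in 1% methylcellulose/0.5% Tween 80/98.5% water, once daily on days 1-5 and 8-12. Tumor volume (V = 0.5 a × b², caliper) and body weight were tracked.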
structure (smiles),measurement,setting,value
CN(C)C/C=C/C(=O)Nc1cccc(-c2c(-c3ccccc3)oc3ncnc(N[C@H](CO)c4ccccc4)c23)c1,Activity,[1],Non-Toxic
same,TGI,HCC827,Active
